Assay outcomes deposited in PubChem BioAssay by Broad Institute.
FGF22 binding: FGF22 (human) thermal shift binding; actives 1.5% (n = 340,000); activity (Tm shift, normalised), % at 9.99 µM; Q9HCT0; AID 651658; recombinant FGF22 thermal shift, SYPRO orange fluorescence; percent of sucrose octasulfate shift, DMSO zero;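 active means mean Tm shift, scaled 0 neutral to 100 positive control, at about 1.3% or above, every replicate too, limit read from the data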
dFosB activator: mouse delta FosB homodimer activation. P13346. purified delta FosB, TAMRA-CDK5 oligo fluorescence polarization; percent of positive-control signal above neutral wells. activation, % at 25 µM. actives 0.99% (n = 340,000);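 active means mean activation above about 17%, with every replicate also reaching it, limit read from the data, passing the limit was not always enough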
Target sequence (P13346 whole entry, looked up): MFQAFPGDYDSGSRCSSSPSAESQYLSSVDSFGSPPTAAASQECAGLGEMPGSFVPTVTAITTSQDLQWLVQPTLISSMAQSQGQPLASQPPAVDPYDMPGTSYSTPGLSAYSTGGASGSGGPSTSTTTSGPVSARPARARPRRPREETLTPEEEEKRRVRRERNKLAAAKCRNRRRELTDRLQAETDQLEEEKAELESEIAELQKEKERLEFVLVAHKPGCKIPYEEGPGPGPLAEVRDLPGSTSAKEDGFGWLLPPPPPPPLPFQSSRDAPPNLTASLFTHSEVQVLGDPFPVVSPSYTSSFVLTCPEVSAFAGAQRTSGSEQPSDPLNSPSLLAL
S100A4 inh HTS: S100A4-myosin IIA interaction inhibition; P26447; S100A4/TAMRA-MyoIIA peptide fluorescence polarization; inhibition, % at 10.7 µM; actives 0.14% (n = 360,000);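 active means mean inhibition of at least 70% across replicates, with every replicate also reaching that level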
Target sequence (P26447 whole entry, looked up): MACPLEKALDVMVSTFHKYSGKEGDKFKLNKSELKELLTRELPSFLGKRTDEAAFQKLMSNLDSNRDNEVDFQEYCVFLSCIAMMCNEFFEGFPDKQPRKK
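Assay system: human S100A4 monomer with TAMRA-labelled myosin IIA peptide / Buffer or medium: Calcium-containing HEPES buffer, pH 7.2 / Reagent: TAMRA-labelled myosin IIA heavy-chain peptide probe, 5 nM / Compound: one dose per compound / Timing: polarization read 5 min after assay mix addition, stable 5–60 min / Benchmarks: neutral control DMSO, positive control TFP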
F508del corr: CFTR F508del correction in bronchial cells | activity (quench increase), % at 7.58 µM | CFBE cells, YFP halide quenching; stimulated with forskolin plus potentiator P3; % fluorescence drop versus neutral controls | actives 0.36% (n = 350,000);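 active means mean added fluorescence quench of at least 8% versus neutral control, with both replicates also reaching 8%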;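 further: cells transiently co-express mutant CFTR-F508del with the halide-sensitive YFP; corrector assay measuring rescue of mutant channel to the surface after 24 h compound exposure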
Each line names hits and unclear results; the compound was inactive in the other large screens; ! = a repeat was not active. Shown are actives, neighbours in structure and some others; about 2.2% of the full set was active somewhere.

CC1(C)Cc2c(sc(NC(=O)c3ccco3)c2C(=O)O)CO1	none
CCOC1=C2[C@@H](CN(S(=O)(=O)c3ccc(C)cc3)[C@H]2c2ccc(Cl)cc2)[C@H]2C(=O)N(c3ccccc3)C(=O)[C@H]2C1	F508del corr 11.1 (no result: dFosB activator)
Cn1nnnc1SCC(=O)Nc1cc(S(=O)(=O)N2CCCC2)ccc1Cl	none
Cc1ccc([N+](=O)[O-])cc1NC(=O)C[n+]1ccccc1	none
O=C(c1ccccc1)c1c2c(cc3sc4ccccc4[n+]13)-c1cccc3cccc-2c13	dFosB activator 22 (no result: FGF22 binding, S100A4 inh HTS, F508del corr)
C[C@@H]1CCCCO[C@H](CN(C)C)[C@H](C)CN([C@H](C)CO)C(=O)c2cc(NC(=O)c3ccccc3)ccc2O1	none (no result: dFosB activator)
O=c1[nH]nc(SCc2nc3ccccc3s2)n1C1CC1	FGF22 binding 43.0
COc1ccc(C)cc1S(=O)(=O)N(C)CC(=O)N1CCC(C(N)=O)CC1	FGF22 binding 43
CC=Cc1ccc2n(c1=O)C[C@@H]1[C@@H](CO)[C@H](C(=O)NCc3ccc4c(c3)OCO4)[C@H]2N1C(C)=O (mixture of isomers)	S100A4 inh HTS 125 (no result: dFosB activator)
C[C@@H]1CN([C@H](C)CO)C(=O)CCCn2nncc2CO[C@@H]1CN(C)S(=O)(=O)c1ccc2ccccc2c1	S100A4 inh HTS 93.1! (no result: dFosB activator)
O=C(NCc1ccncc1)c1ccc(N2CCCC2)c([N+](=O)[O-])c1	none (no result: F508del corr)
C[C@H]1CN([C@@H](C)CO)C(=O)CCCn2cc(nn2)CO[C@H]1CN(C)Cc1ccccc1C(F)(F)F	none (no result: dFosB activator)
CN(C)CCCNC(=O)C[C@@H]1CC[C@H]2[C@@H](COc3ccc(NC(=O)c4ccccc4F)cc3C(=O)N2C)O1	none (no result: dFosB activator)
CC(C)c1c(O)ccc2c1CC[C@H]1C(C)(C)CCC[C@]21C	F508del corr 9.0
CCOC(=O)c1cc(C#N)c(SCC(=O)Nc2ccc(C(C)=O)cc2)[nH]c1=O	FGF22 binding 1.4
O=c1sc2ccccc2c(=O)n1Cc1ccccc1F	FGF22 binding 43
COc1ccccc1CN(C)C[C@H]1OCc2cn(nn2)CCCC(=O)N([C@@H](C)CO)C[C@H]1C	none (no result: dFosB activator)
CN(C)c1ccc(C=c2c3ccccc3n3c2c2ccccc2[n+]3C)cc1	none
C[C@@H]1CN([C@H](C)CO)C(=O)c2cc(N(C)C)ccc2O[C@@H](C)CCCCO[C@@H]1CN(C)C(=O)NC1CCCCC1	S100A4 inh HTS 104 (no result: dFosB activator)
COc1ccc2c3c(n(C)c2c1)[C@H](CO)NCC31CCN(C(=O)CC2CC2)CC1	none (no result: dFosB activator, S100A4 inh HTS)
C[C@H]1CCCCO[C@@H](CN(C)C(=O)NC2CCCCC2)[C@@H](C)CN([C@@H](C)CO)C(=O)c2cc(NC(=O)CCC(F)(F)F)ccc2O1	none (no result: dFosB activator)
Cc1cc(NC(=O)c2cc(-c3ccccn3)nc3ccc(Br)cc23)no1	dFosB activator 58
N#Cc1ccc(-c2csc(NC3=NCCCCC3)n2)cc1	none
COc1ccc(S(=O)(=O)Nc2ccc3c(c2)C(=O)N(C)C[C@H](OC)[C@H](C)CN[C@@H](C)CO3)cc1	none (no result: FGF22 binding, dFosB activator)
C[C@@H]1CN([C@@H](C)CO)C(=O)c2cc(NS(=O)(=O)c3ccccc3)ccc2O[C@@H](C)CCCCO[C@@H]1CN(C)S(=O)(=O)c1ccc(F)cc1	none (no result: dFosB activator)
O=C(C[C@@H]1CC[C@H]2[C@@H](COC[C@@H](O)CN2Cc2cccc(-c3ccncc3)c2)O1)N1CCOCC1	none (no result: dFosB activator)
C[C@@H]1CN([C@H](C)CO)C(=O)c2cc(NC(=O)c3ccncc3)ccc2O[C@@H](C)CCCCO[C@@H]1CN(C)CC1CCCCC1	none (no result: dFosB activator)
CCOc1ccccc1C(=O)N[C@H](C(=O)NCc1ccccc1)C(C)C	FGF22 binding 43
COc1ccc(N(C(=O)c2snc(C(N)=O)c2N)C(C(=O)NCc2ccccc2)c2ccc(F)cc2)c(OC)c1 (configuration not stated)	dFosB activator 24.8
CN(C)CCCNc1c2c(nc3ccccc13)CCC2	dFosB activator 20
O=C(C[n+]1ccccc1)N/N=C/c1ccccc1[N+](=O)[O-]	FGF22 binding 43
c1cc2c3c(cccc3c1)NC1(CCC3(CC1)Nc1cccc4cccc(c14)N3)N2	none
Cc1sc2nc(SCC(=O)O)[nH]c(=O)c2c1C	FGF22 binding 43
Cc1nc2c(sc3nc4c(cc32)COC(C)(C)C4)c(=O)n1CC(=O)NCc1ccco1	F508del corr 13
CNC(=O)C1CC(=O)N(c2ccc(OCC(=O)Nc3ccccc3)cc2)C1 (configuration not stated)	F508del corr 10
Cc1ccc(-c2csc(N3CCN(c4cc5c(cc4Cl)nc(-c4ccncc4)n5CCN4CCCCC4)CC3)n2)cc1	dFosB activator 22
